Experimental data reported in paper PMC10918659 (ACS Omega, 2024).
Like-named read-outs stand apart in the source and are kept apart here. Values belong to the compound of their own block, whether it stands above or below them.

Experiments:
[1] = Serum biochemical parameters during NNK lung cancer induction; assay type: in vivo, Sprague-Dawley rats
Summary of the method: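 NNK was given to Sprague-Dawley rats (200–250 g) as […]. Tail-vein blood was clotted 30 min at RT, spun 20 min at 1200 rpm, and serum stored at −80 °C. TBARS: TCA/TBA/HCl at 95 °C for 15 min, […]. SOD: epinephrine in carbonate buffer pH 9.2, A295, reported as units/mg protein.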

Pharmacokinetic study = assay type: in vivo, Sprague-Dawley rats; details: for Cmax / MRT / Tmax / half-life: Sprague-Dawley, rat, inhaled or intranasal, 3.5 mg/kg; for Frel: relative to silibinin solution; for AUCtotal / CL: silibinin 3.5 mg/kg, NPs 2.5 mg/kg by microspray aerosolizer
Toxicity experiment = assay type: in vivo, Sprague-Dawley rats; details: daily for 2 weeks; SB 3.5 mg/kg, NPs 2.5 mg/kg
Summary of the method: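 Sprague-Dawley rats, n = 6 per group, were dosed daily for 2 weeks with free test compound (3.5 mg/kg), folate-conjugated nanoparticles (2.5 mg/kg), or saline via the caudal vein. Food and water were given freely. After 2 weeks, rats were sacrificed and lungs, liver, kidneys and spleen were weighed. Body-weight gain was recorded, and the organ index (mg/g) was calculated from organ weights.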

[2] = cited from earlier work

Structure (SMILES): CN(CCCC(=O)c1cccnc1)N=O [NNK, 4-(methylnitrosamino)-1-(3-pyridyl)-1-butanone]
increase of MDA content in sera vs control ([1]; 2 months): 4.21%
reduction of SOD activity vs control ([1]; 2 months): 10.437%
increase of MDA content in sera vs control ([1]; 3 months): 21.4%
reduction of SOD activity vs control ([1]; 3 months): 29.16%
increase of MDA content in sera vs control ([1]; 4 months): 35.16%
reduction of SOD activity vs control ([1]; 4 months): 45.21%

Cmax (Pharmacokinetic study; lung): 32500 ± 25800 ng/mL
MRT (Pharmacokinetic study; lung): 3.88 ± 0.87 h
Tmax (Pharmacokinetic study; lung): 1 ± 2.21 h
half-life (Pharmacokinetic study; lung): 4.3 ± 0.58 h
Cmax (Pharmacokinetic study; plasma): 23600 ± 13200 ng/mL
MRT (Pharmacokinetic study; plasma): 4.25 ± 1.05 h
Tmax (Pharmacokinetic study; plasma): 1 ± 2.21 h
half-life (Pharmacokinetic study; plasma): 8.9 ± 1.25 h
Frel (Pharmacokinetic study; lung kinetics): 1
AUCtotal (Pharmacokinetic study; lung kinetics): 745.2 ± 102.5 µg·h/mL
CL (Pharmacokinetic study; lung kinetics): 0.57 ± 1.02 h⁻¹
time to reach peak (Pharmacokinetic study; lungs): 1 h
time to reach peak (Pharmacokinetic study; plasma): 1 h
Frel (Pharmacokinetic study; plasma kinetics): 1
AUCtotal (Pharmacokinetic study; plasma kinetics): 978.5 ± 118.52 µg·h/mL
CL (Pharmacokinetic study; plasma kinetics): 0.87 ± 0.89 h⁻¹
Structure (SMILES): COc1cc(C2Oc3cc([C@H]4Oc5cc(O)cc(O)c5C(=O)[C@@H]4O)ccc3OC2CO)ccc1O (stereo partly drawn) [silibinin]
increment in weight (Toxicity experiment): 29.85 ± 3.21 g
kidney organ index (Toxicity experiment): 3.78 mg/g
liver organ index (Toxicity experiment): 39.52 mg/g
lung organ index (Toxicity experiment): 6.27 mg/g
spleen organ index (Toxicity experiment): 7.42 mg/g
Tmax ([2]; after oral administration): 2 to 4 h
half-life ([2]; after oral administration): 6 h
oral rate of absorption ([2]; conventional silibinin): 23–47%
